Experiments:
MCF7 [1] = test: Cytotoxicity against human multidrug-resistant MCF7 cells after 72 hrs by SRB assay; type: functional, cell-based; settings: MCF7, 72 h
How it was run: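 Monolayer cultures kept in RPMI-1640 with 5% FCS, 5% NuSerum IV, 20 mM HEPES, 2 mM L-glutamine at 37 °C, 5% CO2. Cells seeded at 800-1500/well and allowed to attach 15-18 h, then given 10 concentrations spanning 5 logs (DMSO stock diluted in RPMI-1640/10 mM HEPES) for 72 h. Fixed with cold TCA, stained with 0.4% SRB, OD 570 nm. Sigmoid-Emax nonlinear regression fit.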

MCF7 [2] = test: Cytotoxicity against human MCF7 cells after 72 hrs by SRB assay; type: functional, cell-based; settings: MCF7, 72 h

Row | Structure (SMILES) | IC50 (MCF7 [1]) [nM] | IC50 (MCF7 [2]) [nM]
1 | CC(=O)O[C@@]1([C@@H]2/C(C)=C(/O)C(=O)C3=C(C)[C@@H](OC(=O)[C@H](O)[C@H](CC(C)C)NC(=O)OC(C)(C)C)C[C@@](O)([C@H]2OC(=O)c2ccccc2)C3(C)C)CO[C@@H]1CCO | 1640 | 14
2 | CC(=O)O[C@@]1([C@@H]2/C(C)=C(/OC(=O)OC(C)(C)C)C(=O)C3=C(C)[C@@H](OC(=O)[C@H](O)[C@H](CC(C)C)NC(=O)OC(C)(C)C)C[C@@](O)([C@H]2OC(=O)c2ccccc2)C3(C)C)CO[C@@H]1CCOC(=O)OC(C)(C)C | 736 | 51
3 | CC(=O)OCC[C@H]1OC[C@@]1(OC(C)=O)[C@@H]1/C(C)=C(/OC(C)=O)C(=O)C2=C(C)[C@@H](OC(=O)[C@H](O)[C@H](CC(C)C)NC(=O)OC(C)(C)C)C[C@@](O)([C@H]1OC(=O)c1ccccc1)C2(C)C | 956 | 36
4 | CC(=O)O[C@@]1([C@@H]2/C(C)=C(/OC(=O)[C@@H](O)[C@@H](CC(C)C)NC(=O)OC(C)(C)C)C(=O)C3=C(C)[C@@H](O)C[C@@](O)([C@H]2OC(=O)c2ccccc2)C3(C)C)CO[C@@H]1CCOC(=O)C(C)(C)C | > 3000 | > 3000
5 | CC(=O)O[C@@]1([C@@H]2/C(C)=C(/OC(=O)OCc3ccccc3)C(=O)C3=C(C)[C@@H](OC(=O)[C@H](O)[C@H](CC(C)C)NC(=O)OC(C)(C)C)C[C@@](O)([C@H]2OC(=O)c2ccccc2)C3(C)C)CO[C@@H]1CCO | 1200 | 53
6 | CC(=O)O/C1=C(\C)[C@@H]([C@]2(OC(C)=O)CO[C@@H]2CCO)[C@H](OC(=O)c2ccccc2)[C@]2(O)C[C@H](OC(=O)[C@H](O)[C@H](CC(C)C)NC(=O)OC(C)(C)C)C(C)=C(C1=O)C2(C)C | 1000 | 18
7 | CC(=O)O[C@H]1C(=O)[C@@]2(C)[C@H]([C@H](OC(=O)c3ccccc3)[C@]3(O)C[C@H](OC(=O)[C@H](O)[C@@H](NC(=O)c4ccccc4)c4ccccc4)C(C)=C1C3(C)C)[C@]1(OC(C)=O)CO[C@@H]1C[C@@H]2O [PACLITAXEL] | 354 | 

Source: ChEMBL document CHEMBL1146476, “Structure-activity relationships of ring C-secotaxoids. 1. Acylative modifications” (J Nat Prod, 2004)
